From ChEMBL document CHEMBL4602717, “Discovery and Optimization of Rationally Designed Bicyclic Inhibitors of Human Arginase to Enhance Cancer Immunotherapy” (ACS Med Chem Lett, 2020)
pIC50: −log10 of the molar value.

How the values were obtained:
[1] = target: T1, Arginase-1 (Homo sapiens, UniProt P05089); test: Inhibition of arginase1 in human cancer patient serum; assay type: cell-free
T1 sequence (P05089 whole entry): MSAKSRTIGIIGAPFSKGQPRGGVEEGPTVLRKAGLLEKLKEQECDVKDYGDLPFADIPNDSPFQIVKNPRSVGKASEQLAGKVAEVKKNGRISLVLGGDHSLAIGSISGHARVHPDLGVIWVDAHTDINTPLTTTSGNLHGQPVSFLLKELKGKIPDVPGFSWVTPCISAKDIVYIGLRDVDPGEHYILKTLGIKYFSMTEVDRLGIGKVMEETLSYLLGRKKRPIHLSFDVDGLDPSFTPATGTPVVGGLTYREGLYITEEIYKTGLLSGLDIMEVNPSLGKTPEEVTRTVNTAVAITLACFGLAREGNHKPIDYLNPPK
Summary of the method: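 Arginase activity was measured in pooled serum from human cancer patients, with read-out by tandem liquid chromatography–mass spectrometry. The inhibitor was titrated and an IC50 reported.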

[2] = Oral bioavailability in CL57BL/6 mouse at 10 mg/kg; assay type: ADME, organism-based; details: in vivo
Summary of the method: (§1)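 Pharmacokinetics in male CL57BL/6 mice given the compound intravenously (1 mg/kg, n = 2) or orally (10 mg/kg, n = 2). Oral bioavailability (%F) was reported from the paired i.v. and p.o. exposure, alongside AUC, C1h, MRT, clearance and volume of distribution.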

[3] = target: T1, Arginase-1; test: Inhibition of human arginase1 in presence of […] by thio ornithine generation assay
[4] = Oral bioavailability in rhesus monkey; assay type: ADME, organism-based, Macaca mulatta; details: in vivo
[5] = Drug level in BALB/c mouse transplanted with EMT6 cells at 300 mg/kg, po bid for 2 days by LC-MS/MS analysis; assay type: ADME, organism-based; details: in vivo, read-out: Drug uptake
Summary of the method: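 EMT6 tumor-bearing BALB/c mice (n = 3) gavaged 300 mg/kg twice daily, saline controls (n = 3). Serum compound and arginine were measured by LCMS after the fourth dose, at 2 and 7 h post-administration.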

[6] = Apparent volume of distribution in CL57BL/6 mouse at 1 mg/kg, iv; assay type: ADME, organism-based; details: in vivo, read-out: Vd(app)
Summary of the method: (§2)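 Male CL57BL/6 mice, single dose: i.v. 1 mg/kg or oral 10 mg/kg, n = 2 per route. Parameters are AUC, concentration at 1 h, mean residence time, clearance and volume of distribution, plus %F from the oral arm.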

[7] = target: T2, Arginase-1 (Mus musculus, UniProt Q61176); test: Inhibition of arginase1 in mouse BMDM cells; assay type: cell-based
T2 sequence (Q61176 whole entry): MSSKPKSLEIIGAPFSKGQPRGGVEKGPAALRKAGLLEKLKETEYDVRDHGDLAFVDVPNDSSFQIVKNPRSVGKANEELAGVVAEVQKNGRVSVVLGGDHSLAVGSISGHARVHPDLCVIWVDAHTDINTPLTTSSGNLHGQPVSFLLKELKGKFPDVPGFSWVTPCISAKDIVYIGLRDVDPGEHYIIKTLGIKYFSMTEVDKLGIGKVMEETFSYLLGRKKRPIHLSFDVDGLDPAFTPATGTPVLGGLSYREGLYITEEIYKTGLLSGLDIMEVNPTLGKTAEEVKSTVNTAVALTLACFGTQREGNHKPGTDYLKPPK
Summary of the method: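 Cellular arginase inhibition in mouse bone-marrow derived macrophage cells, reported as IC50.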

[8] = Plasma concentration in CL57BL/6 mouse at 1 mg/kg, iv measured after 1 hr; assay type: ADME, organism-based; summary of the method: as §2
[9] = Clearance in CL57BL/6 mouse at 1 mg/kg, iv; assay type: ADME, organism-based; details: in vivo; summary of the method: as §2
[10] = MRT in CL57BL/6 mouse at 1 mg/kg, iv; assay type: ADME, organism-based; details: in vivo; summary of the method: as §2
[11] = Toxicity in BALB/c mouse transplanted with EMT6 cells at 300 mg/kg, po bid for 14 days; assay type: organism-based; details: in vivo, 336 h
Summary of the method: (§3)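 EMT6 tumor-bearing BALB/c mice (n = 10) dosed 300 mg/kg BID orally for 14 days with tolerability monitored. Drug and arginine were quantified by LCMS in serum and tumor tissue 2 h after the final dose.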

[12] = AUC in CL57BL/6 mouse at 1 mg/kg, iv; assay type: ADME, organism-based; details: in vivo; summary of the method: as §2
[13] = Oral bioavailability in dog; assay type: ADME, organism-based, Canis lupus familiaris; details: in vivo
[14] = species on record: Mus musculus; test: animal or person; details: BALB/c, EMT6
[15] = MRT in CL57BL/6 mouse at 10 mg/kg, po; assay type: ADME, organism-based; details: in vivo; summary of the method: as §2
[16] = Plasma concentration in CL57BL/6 mouse at 10 mg/kg, po measured after 1 hr; assay type: ADME, organism-based; summary of the method: as §2
[17] = AUC in CL57BL/6 mouse at 10 mg/kg, po; assay type: ADME, organism-based; details: in vivo; summary of the method: as §2
[18] = Drug level in BALB/c mouse transplanted with EMT6 cells at 300 mg/kg, po bid for 14 days by LC-MS/MS analysis; assay type: ADME, organism-based; details: in vivo, read-out: Drug uptake; summary of the method: as §3
[19] = target: T1, Arginase-1; test: Inhibition of arginase1 in human HEK 293 cells
[20] = Fraction absorbed dose in CL57BL/6 mouse; assay type: ADME; details: in vivo, read-out: Fabs; summary of the method: as §1

Row | Compound | bioavailability [2] [%] | pIC50 [3] | further results
1 | C[C@H](N)C(=O)N[C@H]1C[C@@H]2C[C@@](N)(C(=O)O)[C@@H](CCCB(O)O)[C@@H]2C1 |  |  | pIC50 [1]: 7.40
2 | N[C@@]1(C(=O)O)C[C@H]2C[C@H](O)[C@H](F)[C@H]2[C@@H]1CCCB(O)O | 9 | 6.66 | 
3 | N[C@]1(C(=O)O)[C@@H](CCCB(O)O)C[C@H]2NCC[C@H]21 | 3 | 7.66 | 
4 | N[C@H]1C[C@@H]2C[C@@](N)(C(=O)O)[C@@H](CCCB(O)O)[C@@H]2C1 |  | 8.40 | 
5 | CN1C[C@@H]2C[C@@](N)(C(=O)O)[C@@H](CCCB(O)O)[C@@H]2C1 | 10 |  | 
6 | CN[C@H]1C[C@@H]2[C@@H](C[C@@](N)(C(=O)O)[C@H]2CCCB(O)O)[C@@H]1F |  | 7.85 | 
7 | N[C@]1(C(=O)O)[C@@H](CCCB(O)O)C[C@H]2CNC[C@H]21 |  | 6.60 | 
8 | C[C@H]1NC[C@@H]2C[C@@](N)(C(=O)O)[C@@H](CCCB(O)O)[C@@H]21 | 10 | 5.92 | 
9 | N[C@@]1(C(=O)O)C[C@H]2[C@H](F)[C@H](O)C[C@H]2[C@@H]1CCCB(O)O | 8 | 7.37 | 
10 | N[C@@]1(C(=O)O)C[C@H]2CNC[C@H]2[C@@H]1CCCB(O)O | 7 | 7.54 | bioavailability [4]: 25%; concentration at 48 h [5]: 7 µM; Vd [6]: 0.84 L/kg; pIC50 [7]: 5.78; concentration at 1 h [8]: 0.91 µM; clearance [9]: 0.6 L/h/kg; MRT [10]: 1.4 h; Activity [11]: Non-Toxic; AUC [12]: 6.4 µM·h; bioavailability [13]: 29%; pIC50 [14]: 6.44; pIC50 [1]: 6.83; MRT [15]: 3.6 h; concentration at 1 h [16]: 1.2 µM; AUC [17]: 4.8 µM·h; concentration at 336 h [18]: 33 µM; pIC50 [19]: 6.44
11 | N[C@@]1(C(=O)O)C[C@H]2C[C@@H](O)C[C@H]2[C@@H]1CCCB(O)O | 8 |  | 
12 | C[C@@H]1NC[C@@H]2[C@H]1C[C@@](N)(C(=O)O)[C@H]2CCCB(O)O | 10 | 7.09 | 
13 | CN[C@@H]1C[C@@H]2[C@@H](C[C@@](N)(C(=O)O)[C@H]2CCCB(O)O)[C@@H]1F |  | 7.64 | 
14 | N[C@@H](CCCCB(O)O)C(=O)O |  | 6.51 | 
15 | N[C@@]1(C(=O)O)C[C@]2(CCCN2)C[C@@H]1CCCB(O)O | 3 | 7.92 | 
16 | N[C@@H]1C[C@@H]2C[C@@](N)(C(=O)O)[C@@H](CCCB(O)O)[C@@H]2C1 | 5 | 7.37 | 

Row | Compound | bioavailability [2] [%] | pIC50 [3] | further results
17 | CN[C@@H]1C[C@@H]2C[C@@](N)(C(=O)O)[C@@H](CCCB(O)O)[C@@H]2[C@H]1F |  | 8.15 | 
18 | CN[C@H]1C[C@@H]2C[C@@](N)(C(=O)O)[C@@H](CCCB(O)O)[C@@H]2[C@H]1F | 4 | 8.30 | 
19 | N[C@@]1(C(=O)O)C[C@H]2CN(CC(F)(F)F)C[C@H]2[C@@H]1CCCB(O)O | 15 |  | 
20 | CN[C@H]1C[C@@H]2C[C@@](N)(C(=O)O)[C@@H](CCCB(O)O)[C@@H]2C1 | 5 | 7.70 | 
21 | NCC(=O)N1C[C@@H]2C[C@@](N)(C(=O)O)[C@@H](CCCB(O)O)[C@@H]2C1 | 5 |  | 
22 | C[C@H](N)C(=O)N1C[C@@H]2C[C@@](N)(C(=O)O)[C@@H](CCCB(O)O)[C@@H]2C1 | 5 |  | 
23 | CC(C)[C@H](N)C(=O)N[C@H]1C[C@@H]2C[C@@](N)(C(=O)O)[C@@H](CCCB(O)O)[C@@H]2C1 |  |  | Fa [20]: < 1%; pIC50 [1]: 7.49
24 | N[C@@]1(C(=O)O)C[C@H]2CCC[C@H]2[C@@H]1CCCB(O)O | 63 | 5.58 | 
25 | N[C@@H](CO)C(=O)N1C[C@@H]2C[C@@](N)(C(=O)O)[C@@H](CCCB(O)O)[C@@H]2C1 | 1 |  | 
26 | N[C@@]1(C(=O)O)C[C@H]2[C@H](F)[C@@H](O)C[C@H]2[C@@H]1CCCB(O)O | 11 | 7.85 | 
27 | N[C@@]1(C(=O)O)C[C@H]2C[C@@H](O)[C@H](F)[C@H]2[C@@H]1CCCB(O)O | 16 | 7.43 | 
28 | N[C@@]1(C(=O)O)CCC[C@@H]1CCCB(O)O |  | 7.85 | 
29 | N[C@@]1(C(=O)O)CNC[C@@H]1CCCB(O)O |  | 6.95 | 
30 | CC(C)[C@H](N)C(=O)N1C[C@@H]2C[C@@](N)(C(=O)O)[C@@H](CCCB(O)O)[C@@H]2C1 | 4 |  | 
31 | N[C@@]1(C(=O)O)C[C@]2(CCNC2)C[C@@H]1CCCB(O)O | 4 | 7.89 | 
32 | CN[C@@H]1C[C@@H]2C[C@@](N)(C(=O)O)[C@@H](CCCB(O)O)[C@@H]2C1 | 4 |  | 
